From PubChem BioAssay
Hits are enriched below; roughly 8.9% of the tested compounds scored in any of these assays.
MT stabilize HCS – stabilizes microtubules in HeLa cells. HeLa tubulin immunostaining HCS, 24 h; share of cells brighter than vehicle mean+2SD. % tubulin-high responders, % at 10 µM. 200,000 compounds, 0.83% hits. AID 2205;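 active = plate Z-score above 3 for both tubulin-high and condensed-nucleus cell shares, with cell loss under 80%, at 10 µM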;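 note: anti alpha tubulin signal scored within the nucleus-defined area of each cell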
b-catenin transl – modulators of beta-catenin nuclear translocation. AID 1665. 190,000 compounds, 0.3% hits. HeLa beta-catenin nuclear translocation, immunofluorescence imaging. nuclear translocation activity, % at 5 µM;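 active = nuclear translocation activity above 50% at 5 µM, with a well cell count of 50 or more; inconclusive = wells under 50 cells across six images, flagged as toxic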;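 note: per-cell ratio of nuclear to cytoplasmic median beta-catenin stain intensity; plate controls were DMSO negative control for no effect and GSK-3 inhibitor IX positive control for full effect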
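Test system: human HeLa cells, endogenous beta-catenin. Times: 24 h compound exposure, 37°C. Measured by: beta-catenin immunofluorescence imaging with DAPI.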
L major viab – Leishmania major promastigote growth inhibition; Leishmania major promastigotes, resazurin fluorescence viability; inhibition, % at 10 µM; 200,000 compounds, 9% hits; AID 1063; in the data active = inhibition above about 50%;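 note: promastigotes grown with compound for 44 hours at 28 °C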
Dynein cargo inh – dynein cargo transport inhibition; 3617.4 mouse cells, GR-EGFP nuclear translocation imaging; test concentration mostly 20 µM; stimulated with dexamethasone, 1 µM; active compounds read low; z-score, hits read low; 220,000 compounds, 0.47% hits; AID 1381;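 active = plate z-score of nuclear minus cytoplasmic receptor signal below a set negative limit, without overly bright fluorescence or cell loss, cut at about -3.5 in these data, passing the limit was not always enough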;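 note: z-score of nuclear minus cytoplasmic ring GR-EGFP intensity difference per well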
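Medium: Induction medium lacking tetracycline, stripped serum | Probe or stimulus: 1.0 µM final dexamethasone stimulus | Schedule: 48 h induction, then 1 h compound, then 30 min agonist, 37 °C | Signal: Automated 10x imaging of fixed Hoechst-stained cells | Evaluation: Per-cell GR-EGFP intensity, nucleus versus surrounding cytoplasmic ring, well-averaged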
HSV augment – HSV replication enhancement; HSV replication augmentation in cells, fold increase; maximum fold increase; 220,000 compounds, 0.005% hits; AID 1956; in the data active = maximum fold increase above about 1.5; inconclusive = no clear call, values can overlap the other calls; tested in PC3 cells
Numbers without * were called inactive; i = inactive; ? = inconclusive; . = not tested or not shown.

SMILES	MT stabilize HCS	b-catenin transl	L major viab	Dynein cargo inh	HSV augment
CCOc1ccc(NS(=O)(=O)c2ccc(OCC)c3ncccc23)cc1	44*	-1	5	-0.57	i
CCN(CCNC(=O)C1CCN(S(=O)(=O)c2c(C)noc2C)CC1)c1ccccc1	3	0	98*	0.71	i
O=C(CSc1nnc(-c2cccs2)o1)N1CCc2ccccc21	3	2	2	-0.1	i
CNC(=S)N/N=C(\C)c1ccc(-n2ccnc2)cc1	5	-5	4	0.71	i
COc1ccc(NC(=O)c2cc(OC)c(OC)cc2OC)c(S(=O)(=O)N2CCOCC2)c1	.	0	.	.	i
COc1ccc(OC)c(NC(=O)c2cc3c(Cl)nc4ccccc4c3s2)c1	9	1	72*	0.57	i
CCOC(=O)C(=Cc1ccc(Br)cc1)C(=O)OCC	.	0	.	-2.4	i
O=C(Nc1ccc([N+](=O)[O-])cc1)c1nc[nH]c1C(=O)NC1CCCCC1	2	-2	64*	0.49	i
N#CCC(=O)N/N=C/c1cc([N+](=O)[O-])ccc1N1CCOCC1	3	2	-8	0.24	i
COC(=O)CCC(=O)Nc1sc(Cc2ccccc2)c(C)c1C(N)=O	2	0	-9	0.93	i
CCCCN(C(=O)CN1CC(C)OC(C)C1)c1c(N)n(CC(C)C)c(=O)[nH]c1=O (centres undefined)	4	0	-6	-0.93	i
CCCOc1cc(CN2CCCCC2)cc(C(C)=O)c1	3	-1	52*	0.079	i
CCOC(=O)/C=C1\Nc2ccccc2OC1=O	5	8	64*	0.81	i
CCOC(=O)c1c(C)n(-c2ccc(C)cc2)c2ccc(O)c(CN(C)C)c12	4	0	99*	-1	i
CCC[N+](CC#Cc1ccccc1)(CCC)CC(=O)OC	2	-1	-6	0.12	i
N#Cc1c(-c2ccccc2)cc(C2CC2)nc1SCC(=O)c1cccs1	6	5	2	0.32	.
CN(C)S(=O)(=O)c1ccc(C(=O)NCC(=O)N/N=C/c2ccccc2)cc1	1	-2	44	-0.37	i
Oc1ccc(Br)cc1C=Nc1cccn2cc(-c3ccccc3)nc12	3	-1	-4	-0.29	i
Cc1cc(C)c(NC(=O)c2ccc(CN3CCc4ccccc4C3)cc2)c(C)c1	3	-4	73*	0.13	i
Cc1ccc(C(=O)Nc2nc(C(C)(C)C)cs2)s1	3	-1	55*	1	i
O=C(CSc1nncn1-c1ccccc1)Nc1cccc(S(=O)(=O)N2CCCCC2)c1	3	.	63*	-1.1	i
C#CCn1c(=NC(=O)CN2C(=O)CCC2=O)sc2cccc(C)c21	4	.	-2	1.3	i
CCOc1ccc2[nH]c(=O)c(CN(Cc3cccs3)Cc3nnnn3C(C)(C)C)cc2c1	33*	-4	73*	1.2	i
COc1ccc(-c2n[nH]c(=S)n2-c2ccc3c(c2)OCCO3)cc1OC	1	0	88*	3.9	i
O=C(CN1CCN(S(=O)(=O)c2ccc(F)cc2)CC1)Nc1ccc2c(c1)OCO2	2	1	2	1.5	i
SMILES	MT stabilize HCS	b-catenin transl	L major viab	Dynein cargo inh	HSV augment
CN1/C(=C\C=C(/C#N)C(=O)Nc2ccc(Cl)cc2)C(C)(C)c2ccccc21	2	0	88*	-0.099	?
O=C(c1ccc(CN2CCc3ccccc3C2)cc1)N1CCN(c2ccc(F)cc2)CC1	3	.	3	-0.029	i
CN(C)Cc1ccccc1Sc1cccc2ccccc12	2	2	97*	-0.089	i
Cc1ccc(CN2CCN(CC3CC4C=CC3C4)CC2)cc1 (centres undefined)	1	0	96*	0.019	.
COc1ccc(F)cc1C(=O)C1CCCN(Cc2ccc(Oc3ncccn3)cc2)C1 (centres undefined)	3	1	21	0.47	i
CCC1=Nc2cc(C(=O)NCCCOC(C)C)ccc2Sc2ccccc21	5	.	-1	0.15	i
CC1=NC(Nc2nc(C)c3ccccc3n2)=NC(C)(C)C1	2	0	98*	-0.88	i
OCC1(CCOc2ccccc2)CCN(Cc2ccc3cccc(F)c3n2)CC1	3	1	82*	-0.17	i
Cc1ccc(NC(=S)NCCSc2ccc(Cl)cc2)cc1	2	-2	28	0.39	i
O=C1NC(Cc2ccccc2)C(=O)N1CC(=O)N1CCCc2ccccc21 (centres undefined)	4	-3	1	-0.022	i
CC(NC(=O)c1ccccc1Cl)C1COc2ccccc2O1 (centres undefined)	3	-1	11	-0.79	i
O=C(Nc1cccc(C(=O)N2CCN(Cc3ccccc3)CC2)c1)c1ccccc1	2	-2	75*	2.4	i
CSc1ccc(S(=O)(=O)N2CCN(Cc3ccc4c(c3)OCO4)CC2)cc1	3	-1	82*	-0.37	i
CN(Cc1ccccc1)C(=S)Nc1ccc(OC(F)F)cc1	4	-2	-6	-0.49	i
CCOC(=O)C1=NN(c2ccccc2)C(=O)/C1=C\c1ccc(N(C)C)cc1	3	-1	89*	-0.37	i
CCN(CC)C(=S)SCC(=O)c1ccccc1	3	2	1	0.059	i
CCCN1CCN(CCCNC(=S)Nc2ccc(F)cc2)CC1	3	4	3	-0.72	i
Brc1ccc2ncnc(NCc3ccco3)c2c1	3	-3	55*	-0.59	i
Cc1nn(-c2ccccc2)c(C)c1C(=O)NCc1cccs1	3	-3	30	-0.46	i
CN(NC(=O)c1cccc(Cl)c1)c1nc(-c2ccccc2)nnc1C(F)(F)F	40*	0	-3	-0.75	i
Cc1c(NC(=S)NC(=O)C(C)(C)C)c(=O)n(-c2ccccc2)n1C	3	0	-2	-0.68	i
O=C(NCCc1c[nH]c2ccccc12)C1CCN(c2nnc(N3CCCC3=O)s2)CC1	3	1	84*	-1.1	i
S=C(NCCc1ccccn1)Nc1ccc(Cl)c(Cl)c1	3	-8	6	0.46	i
CCO[C@@H]1OC(C(=O)O)=C[C@H](c2csc3ccccc23)[C@H]1CCCO	2	0	-6	2	i
CCN1C(=O)c2cccc3c(NC(=O)c4ccc5c(c4)OCCO5)ccc1c23	2	0	-7	3.4	i
SMILES	MT stabilize HCS	b-catenin transl	L major viab	Dynein cargo inh	HSV augment
CCOC(=O)C1CCCN(Cc2cn[nH]c2-c2ccc(F)cc2F)C1 (centres undefined)	3	-1	0	-0.31	i
Clc1cccc(Cl)c1Cn1c(-c2cccnc2Cl)nc2ccccc21	3	-2	76*	-0.69	i
CCc1nn(C(C)C(=O)NCCN2CCN(c3cccc(C)c3C)CC2)c(=O)c2cc3occc3n12 (centres undefined)	2	0	85*	0.39	i
O=C(NC1CCCCCCC1)c1ccc2c(c1)OCO2	2	-1	10	2.6	i
O=C1CC(N2CCN(C(c3ccccc3)c3ccccc3)CC2)C(=O)N1Cc1ccc(N2CCCC2=O)cc1 (centres undefined)	4	1	98*	-0.56	i
CCOc1ccc2[nH]c(=O)c(CN(CCc3ccccc3)C(=O)N3CCCC3)cc2c1	2	0	8	0.23	i
